The source made the active and inactive calls. The rule behind the calls is not given here.
Legend:
MIA PaCa-2 [1] = experiment: Induction of cell cycle arrest in human MIAPaCa2 cells assessed as accumulation at subG1 phase at 1 uM after 48 hrs by flow cytometry (reference value: 0.20 +/- 0.06%); assay type: functional
MIA PaCa-2 [2] = experiment: Induction of cell cycle arrest in human MIAPaCa2 cells assessed as accumulation at G2/M phase at 5 uM after 48 hrs by flow cytometry (reference value: 9.35 +/- 0.92%); assay type: functional
MIA PaCa-2 [3] = experiment: Induction of cell cycle arrest in human MIAPaCa2 cells assessed as accumulation at S phase at 5 uM after 48 hrs by flow cytometry (reference value: 46 +/- 8.13%); assay type: functional
SW-620 [4] = experiment: Induction of cell cycle arrest in human SW620 cells assessed as accumulation at S phase at 1 uM after 24 hrs by flow cytometry (reference value: 37.7 +/- 0.01%); assay type: functional
SW-620 [5] = experiment: Induction of cell cycle arrest in human SW620 cells assessed as accumulation at subG1 phase at 1 uM after 24 hrs by flow cytometry (reference value: 0.37 +/- 0.36%); assay type: functional
SW-620 [6] = experiment: Induction of cell cycle arrest in human SW620 cells assessed as accumulation at G2/M phase at 5 uM after 24 hrs by flow cytometry (reference value: 10.7 +/- 0.07%); assay type: functional
SW-620 [7] = experiment: Induction of cell cycle arrest in human SW620 cells assessed as accumulation at G1 phase at 1 uM after 48 hrs by flow cytometry (reference value: 46.6 +/- 4.88%); assay type: functional
SW-620 [8] = experiment: Induction of cell cycle arrest in human SW620 cells assessed as accumulation at G2/M phase at 1 uM after 48 hrs by flow cytometry (reference value: 11.9 +/- 2.33%); assay type: functional
SW-620 [9] = experiment: Induction of cell cycle arrest in human SW620 cells assessed as accumulation at S phase at 5 uM after 48 hrs by flow cytometry (reference value: 41.7 +/- 2.47%); assay type: functional
SW-620 [10] = experiment: Induction of cell cycle arrest in human SW620 cells assessed as accumulation at subG1 phase at 5 uM after 48 hrs by flow cytometry (reference value: 0.18 +/- 0.036%); assay type: functional
HeLa [11] = experiment: Induction of cell cycle arrest in human HeLa cells assessed as accumulation at G2/M phase at 1 uM after 24 hrs by flow cytometry relative to control; assay type: functional
Procedure, shortened: (§1)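 Cells were seeded at 3×10⁵ per well in 6-well plates and treated after overnight incubation for 24 and 48 h. They were trypsinized, washed three times in PBS, fixed in cold ethanol and stored at −20 °C. Pellets were washed twice in PBS and treated with RNase A at 37 °C for 15 min, then stained with PI for 30 min in the dark. DNA content was measured by flow cytometry.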

HeLa [12] = experiment: Induction of cell cycle arrest in human HeLa cells assessed as accumulation at subG1 phase at 1 uM after 24 hrs by flow cytometry relative to control; assay type: functional; procedure, shortened: as §1
HeLa [13] = experiment: Induction of cell cycle arrest in human HeLa cells assessed as accumulation at S phase at 5 uM after 24 hrs by flow cytometry relative to control; assay type: functional; procedure, shortened: as §1
HeLa [14] = experiment: Induction of cell cycle arrest in human HeLa cells assessed as accumulation at subG1 phase at 5 uM after 24 hrs by flow cytometry relative to control; assay type: functional; procedure, shortened: as §1
HeLa [15] = experiment: Induction of cell cycle arrest in human HeLa cells assessed as accumulation at G1 phase at 1 uM after 48 hrs by flow cytometry relative to control; assay type: functional; procedure, shortened: as §1
HeLa [16] = experiment: Induction of cell cycle arrest in human HeLa cells assessed as accumulation at subG1 phase at 1 uM after 48 hrs by flow cytometry relative to control; assay type: functional; procedure, shortened: as §1
HeLa [17] = experiment: Induction of cell cycle arrest in human HeLa cells assessed as accumulation at G1 phase at 5 uM after 48 hrs by flow cytometry relative to control; assay type: functional; procedure, shortened: as §1
HeLa [18] = experiment: Induction of cell cycle arrest in human HeLa cells assessed as accumulation at G2/M phase at 5 uM after 48 hrs by flow cytometry relative to control; assay type: functional; procedure, shortened: as §1
HeLa [19] = experiment: Induction of cell cycle arrest in human HeLa cells assessed as accumulation at subG1 phase at 5 uM after 48 hrs by flow cytometry relative to control; assay type: functional; procedure, shortened: as §1
HeLa [20] = experiment: Cytostatic activity against human HeLa cells assessed as inhibition of cell proliferation after 72 hrs by MTT assay; assay type: functional, cell-based
Procedure, shortened: (§2)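 Monolayer cells grown in DMEM with 10% FBS were seeded on day 0 at 3000–6000 cells/well, set by each line's doubling time. Agents were added the next step in five 10-fold dilutions (0.01–100) for 72 h, with DMSO ≤0.1% and a solvent control. MTT absorbance was converted to percentage growth versus untreated wells on the same plate. Where all PGs exceeded 50, the top concentration was reported as ">". ANOVA/Tukey, p<0.05.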

MCF7 = experiment: Cytostatic activity against human MCF7 cells assessed as inhibition of cell proliferation after 72 hrs by MTT assay; assay type: functional, cell-based; conditions: MCF7, 72 h; procedure, shortened: as §2
HepG2 = experiment: Cytostatic activity against human HepG2 cells assessed as inhibition of cell proliferation after 72 hrs by MTT assay; assay type: functional, cell-based; conditions: HepG2, 72 h; procedure, shortened: as §2
SW-620 [21] = experiment: Cytostatic activity against human SW620 cells assessed as inhibition of cell proliferation after 72 hrs by MTT assay; assay type: functional, cell-based; conditions: SW-620, 72 h; procedure, shortened: as §2
MIA PaCa-2 [22] = experiment: Induction of cell cycle arrest in human MIAPaCa2 cells assessed as accumulation at G1 phase at 1 uM after 24 hrs by flow cytometry (reference value: 55.4 +/- 0.01%); assay type: functional; procedure, shortened: as §1
MIA PaCa-2 [23] = experiment: Induction of cell cycle arrest in human MIAPaCa2 cells assessed as accumulation at G2/M phase at 1 uM after 24 hrs by flow cytometry (reference value: 10.3 +/- 0.07%); assay type: functional
MIA PaCa-2 [24] = experiment: Induction of cell cycle arrest in human MIAPaCa2 cells assessed as accumulation at S phase at 1 uM after 24 hrs by flow cytometry (reference value: 34.3 +/- 0.07%); assay type: functional
MIA PaCa-2 [25] = experiment: Induction of cell cycle arrest in human MIAPaCa2 cells assessed as accumulation at G1 phase at 5 uM after 24 hrs by flow cytometry (reference value: 55.4 +/- 0.01%); assay type: functional
MIA PaCa-2 [26] = experiment: Induction of cell cycle arrest in human MIAPaCa2 cells assessed as accumulation at S phase at 5 uM after 24 hrs by flow cytometry (reference value: 34.3 +/- 0.07%); assay type: functional
MIA PaCa-2 [27] = experiment: Induction of cell cycle arrest in human MIAPaCa2 cells assessed as accumulation at subG1 phase at 5 uM after 24 hrs by flow cytometry (reference value: 0.32 +/- 0.009%); assay type: functional
MIA PaCa-2 [28] = experiment: Induction of cell cycle arrest in human MIAPaCa2 cells assessed as accumulation at G1 phase at 1 uM after 48 hrs by flow cytometry (reference value: 44.7 +/- 7.21%); assay type: functional
MIA PaCa-2 [29] = experiment: Induction of cell cycle arrest in human MIAPaCa2 cells assessed as accumulation at S phase at 1 uM after 48 hrs by flow cytometry (reference value: 46 +/- 8.13%); assay type: functional
MIA PaCa-2 [30] = experiment: Induction of apoptosis in human MIAPaCa2 cells at 1 to 5 uM after 24 to 48 hrs by annexin V-/PI staining

For `Nc1ncn(C/C=C2\OC(=O)C(OCc3ccccc3)=C2OCc2ccccc2)c(=O)n1`, the Activity (MIA PaCa-2 [1]) was 0.18%, the Activity (MIA PaCa-2 [2]) was 10.2% and the Activity (MIA PaCa-2 [3]) was 60.9%. For the same compound, the Activity (SW-620 [4]) was 50.5%, the Activity (SW-620 [5]) was 0.56% and the Activity (SW-620 [6]) was 17.7%. The Activity (SW-620 [7]) was 23.2%, the Activity (SW-620 [8]) was 17.9% and the Activity (SW-620 [9]) was 51.8%. It also gave an Activity (SW-620 [10]) of 0.21%, an Activity (HeLa [11]) of 11.9% and an Activity (HeLa [12]) of 0%. The Activity (HeLa [13]) was 72.1%, the Activity (HeLa [14]) was 0% and the Activity (HeLa [15]) was 20.1%. The Activity (HeLa [16]) was 0.02%, the Activity (HeLa [17]) was 23.9% and the Activity (HeLa [18]) was 13.9%. The Activity (HeLa [19]) was 0.23%, the IC50 (HeLa [20]) was 5.91 µM and the IC50 (MCF7) was 3.49 µM. For the same compound, the IC50 (HepG2) was 2720 nM, the IC50 (SW-620 [21]) was 5.62 µM and the Activity (MIA PaCa-2 [22]) was 55.6%. It also gave an Activity (MIA PaCa-2 [23]) of 14.9%, an Activity (MIA PaCa-2 [24]) of 29.5% and an Activity (MIA PaCa-2 [25]) of 35.6%. For the same compound, the Activity (MIA PaCa-2 [26]) was 57.4%, the Activity (MIA PaCa-2 [27]) was 0.21% and the Activity (MIA PaCa-2 [28]) was 22.9%. For the same compound, the Activity (MIA PaCa-2 [29]) was 64.2% and the Activity (MIA PaCa-2 [30]) was “inactive”.

From ChEMBL document CHEMBL1795205, “The new 5- or 6-azapyrimidine and cyanuric acid derivatives of l-ascorbic acid bearing the free C-5 hydroxy or C-4 amino group at the ethylenic spacer: CD-spectral absolute configuration determination and biological activity evaluations” (Eur J Med Chem, 2011)
